Assay results: ChEMBL document CHEMBL4376878, “Potent Thiophene Antagonists of Human Complement C3a Receptor with Anti-Inflammatory Activity” (J Med Chem, 2020)
Activity calls are given as the source filed them. No cut-off for these calls is given here.

Key:
[1] = target: T1, C3a anaphylatoxin chemotactic receptor (Homo sapiens, UniProt Q16581); experiment: Agonist activity at C3a receptor in human MDM cells assessed as induction of intracellular calcium release measured at 1 sec interval for => 200 secs by Fluo-3 AM dye-based FLIPR assay; format: cell-based
T1 sequence (Q16581 whole entry): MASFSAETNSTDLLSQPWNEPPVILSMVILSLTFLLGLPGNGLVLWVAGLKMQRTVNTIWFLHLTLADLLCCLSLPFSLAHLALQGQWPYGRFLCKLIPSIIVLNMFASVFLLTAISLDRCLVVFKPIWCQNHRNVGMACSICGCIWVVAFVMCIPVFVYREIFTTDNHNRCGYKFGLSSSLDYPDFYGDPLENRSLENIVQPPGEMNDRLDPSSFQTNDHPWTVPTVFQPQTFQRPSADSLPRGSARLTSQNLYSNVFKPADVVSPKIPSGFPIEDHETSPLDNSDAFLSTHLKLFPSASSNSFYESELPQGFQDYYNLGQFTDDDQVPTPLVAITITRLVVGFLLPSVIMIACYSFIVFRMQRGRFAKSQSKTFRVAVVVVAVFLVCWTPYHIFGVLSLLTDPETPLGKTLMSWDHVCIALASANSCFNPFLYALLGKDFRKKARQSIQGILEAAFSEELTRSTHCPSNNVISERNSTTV
How it was run: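 HMDMs were differentiated from CD14⁺ monocytes with M-CSF (100 ng/mL) for 7 days and seeded overnight at 5 × 10⁴ cells/well. Cells were loaded with 4 μM Fluo-3 AM for 1 h at 37 °C, then placed in HBSS with 2.5 mM probenecid and 20 mM HEPES, pH 7.4. Agonist was added on FLIPR and read at ex 495/em 520 nm. EC50 is relative to the maximum from 1 μM C3a; n ≥ 3.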

[2] = target: T2, C3a anaphylatoxin chemotactic receptor (Homo sapiens) (UniProt Q16581); experiment: Potency index, ratio of SB290157 IC50 to test compound IC50 for antagonist activity at C3a receptor in human MDM cells; format: cell-based
T2 sequence (whole entry): T1 sequence (Q16581 whole entry)

[3] = Stability of the compound in rat plasma at 1 mM measured after 4 hrs by LC-MS analysis; format: ADME, cell-free
How it was run: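 Compound added to rat plasma from 1 mM DMSO stock (stock concentration) and incubated at 37 °C. Samples taken at 0, 5, 15, 30, 60, 120 and 240 min, quenched in MeCN/H₂O 9:1, centrifuged and analyzed by LC-MS. Plasma activity checked with SLIGRL-NH₂.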

[4] = Stability of the compound in rat liver microsomes at 1 uM preincubated for 5 mins followed by NADPH addition and measured after 1 hr by LC-MS/MS analysis; format: ADME, Microsome
How it was run: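 Compound at 1 μM in 100 mM phosphate buffer, pH 7.4 (0.1% DMSO), was incubated with rat liver microsomes […] at 37 °C before further NADPH was added. Aliquots taken at 0, 5, 15, 30 and 60 min were quenched in MeCN/H₂O (9:1), centrifuged and analysed by LC-MS/MS. Microsomal activity was confirmed in parallel with SLIGRL-NH₂; n = 3.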

[5] = target: T2, C3a anaphylatoxin chemotactic receptor (Homo sapiens); experiment: (§1) Antagonist at C3a receptor in human LAD2 cells assessed as inhibition of C3a-induced beta-hexosaminidase release preincubated for 30 mins followed by C3a addition; format: cell-based
How it was run: (§2)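 LAD2 mast cells grown with SCF, 1 × 10⁴ cells/well seeded overnight and presensitized overnight with IgE (100 ng/mL). Compounds preincubated 30 min at 37 °C in 0.1 M HEPES pH 7.4, then C3a added and β-hexosaminidase release measured. IC50 is concentration inhibiting 50% of release induced by 100 nM C3a; n ≥ 3.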

[6] = target: T1, C3a anaphylatoxin chemotactic receptor; experiment: as §1; format: cell-based; how it was run: as §2
[7] = Cmax in Wistar rat at 10 mg/kg, po by LC-MS/MS analysis; format: ADME, organism-based; design: dose 10 mg/kg, route oral; conditions: in vivo
How it was run: (§3)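 Male Wistar rats with jugular vein catheter, fasted overnight; dosed p.o. by gavage in olive oil or i.v. via catheter in 50% DMSO. Blood drawn from conscious unrestrained rats 5 min before dosing, then 5, 15, 30 min and 1–8 h after. Volume replaced with heparinized saline. Rats fed after 4 h sample. n = 3 per route.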

[8] = Clearance in Wistar rat at 1 mg/kg, iv by LC-MS/MS analysis; format: ADME, organism-based; conditions: in vivo; how it was run: as §3
[9] = system: Rattus norvegicus; experiment: Antiinflammatory activity in Wistar rat model of BR103-induced paw edema assessed as reduction in hind paw swelling at 10 mg/kg, po administered via gavage pretreated for 2 hrs followed by BR103 challenge and measured after 30 mins by digital caliper method relative to control; format: functional; design: scale not given: the % may be the effect or the level left
How it was run: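 Male Wistar rats were given antagonist at 10 mg/kg by oral gavage in olive oil 2 h before intraplantar BR103 (350 μg in 100 μL of 5% DMSO). Sham paws received vehicle; sham and control rats received olive oil only. Paw thickness and width were measured with digital calipers at 0, 0.5, 1 and 2 h after agonist; n = 3 per group.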

[10] = system: Rattus norvegicus; experiment: Antiinflammatory activity in Wistar rat model of BR103-induced paw edema assessed as reduction in hind paw swelling at 30 mg/kg, po administered via gavage pretreated for 6 to 8 hrs followed by BR103 challenge and measured after 30 mins by digital caliper method relative to control; format: functional; design: scale not given: the % may be the effect or the level left
How it was run: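 For duration of action, antagonist was given at 30 mg/kg by oral gavage in olive oil at 1, 2, 4, 6, 8 or 12 h before intraplantar BR103 (350 μg/paw) in male Wistar rats. Controls received olive oil 2 h before challenge. Paw thickness and width were measured with calipers at 0 and 0.5 h; n = 3 per group.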

[11] = system: Rattus norvegicus; experiment: Antiinflammatory activity in Wistar rat model of BR103-induced paw edema assessed as reduction in Il1b gene expression at 10 mg/kg, po administered via gavage pretreated for 2 hrs followed by BR103 challenge and measured after 30 mins by SYBR green dye based RT-PCR analysis; format: functional, organism-based
How it was run: (§4)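 Rats given 10 mg/kg p.o. in olive oil 2 h before i.pl. BR103 (350 μg/paw). Paws collected 0.5 h after agonist and homogenized in TRIsure for RNA. qPCR run in duplicate, normalized to Hprt, with fold change relative to sham. n = 3–5 male Wistar rats per group.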

[12] = system: Rattus norvegicus; experiment: Antiinflammatory activity in Wistar rat model of BR103-induced paw edema assessed as reduction in Il10 gene expression at 10 mg/kg, po administered via gavage pretreated for 2 hrs followed by BR103 challenge and measured after 30 mins by SYBR green dye based RT-PCR analysis; format: functional, organism-based; how it was run: as §4
[13] = system: Rattus norvegicus; experiment: Antiinflammatory activity in Wistar rat model of BR103-induced paw edema assessed as reduction in Ccl2 gene expression at 10 mg/kg, po administered via gavage pretreated for 2 hrs followed by BR103 challenge and measured after 30 mins by SYBR green dye based RT-PCR analysis; format: functional, organism-based; how it was run: as §4
[14] = system: Rattus norvegicus; experiment: Antiinflammatory activity in Wistar rat model of BR103-induced paw edema assessed as reduction in histamine release at 10 mg/kg, po administered via gavage pretreated for 2 hrs followed by BR103 challenge and measured after 30 mins by immunohistochemical analysis; format: functional, organism-based
How it was run: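 Male Wistar rats 7–8 weeks old, given 10 mg/kg p.o. in olive oil 2 h before i.pl. BR103 (350 μg/paw). Sham/control received olive oil. Left paw plantar tissue taken 30 min after agonist and fixed in formalin. Frozen 5 μm sections stained with alcian blue/safranin O, or immunostained for tryptase, histamine or ED1. Positive cells quantified; n = 5 per group, one-way ANOVA.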

Compound `Cc1cc(C(c2ccc(Cl)cc2)c2ccc(Cl)cc2)sc1C(=O)N[C@@H](CCCNC(=N)N)C(=O)O` has an EC50 ([1]; read-out: EC50) of over 100 µM, an EC50 ([1]; read-out: pEC50 (converted)) of over 100 µM and a Ratio IC50 [2] of 100. For the same compound, the Stability [3] was “Stable”, the Stability [4] was “Stable” and the inhibition [5] was “Dose-dependent effect”. It also gave an IC50 [6] of 0.008 µM, a Cmax [7] of 88 ng/mL and a clearance [8] of 4.4 mL/min/kg. The Activity [9] was 65%, the Activity [10] was 85% and the Activity [11] was “Active”. The Activity [12] was “Active”, the Activity [13] was “Active” and the Activity [14] was “Active”.
